Laboratory results: ChEMBL document CHEMBL4513216, “Probing the Open Global Health Chemical Diversity Library for Multistage-Active Starting Points for Next-Generation Antimalarials” (ACS Infect Dis, 2020)

Assay: Toxicity liver stage against HepG2, at 10uM
Format: cell-based
Parameters: test concentration 10 uM, cell line HepG2-A16-CD81EGFP
Settings: human, HepG2-A16-CD81EGFP cells; read-out: INHIBITION
Summary of the method: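 Uninfected HepG2-A16-CD81EGFP cells, 3 × 10^3 per well, 1536-well, plated on prespotted compound at 10 μM final, parasite-free screening media added to match infected plates; puromycin 10 μM positive, DMSO 0.5% negative; run in parallel with 48 h PbLuc assay at 37 °C, 5% CO2; viability by CellTiter-Glo luminescence, normalized to controls.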

Row | SMILES | cytotoxicity at 10 µM [%]
1 | CCOC(=O)c1cnn(-c2cc(Oc3cccc(C)c3)ncn2)c1N | 16.9
2 | O=C(NC[C@H]1OC[C@@H](NC2CCOCC2)[C@@H]1O)Nc1ccccc1 | -5.75
3 | CCOc1ccc(C(=O)Nc2c(C)nc3ccc(Cl)cn3c2=O)cc1 | -4.31
4 | Cc1cnc2c(c1NCc1ccc(F)cc1)c(=O)n(C)c(=O)n2C | -7.36
5 | CCN(C)C(=O)c1ccnn1-c1ccc2ccccn12 | 6.71
6 | O=C(C1CC1)N1CCC2(CC1)CNCCO2 | -2.82
7 | CNC(=O)C1CC2(CCN(C(=O)c3csnn3)CC2)c2ccccc21 (stereo unspecified) | -154
8 | COCCNC(=O)c1sccc1N(C)S(=O)(=O)c1ccc(Cl)cc1 | 6.33
9 | Cc1ccccc1COCCOCn1c(C)cc(=O)[nH]c1=O | 2.56
10 | CCn1ncc(Cn2cc(Cl)c(N)n2)c1C | -8.55
11 | CC(C)c1cc(C(=O)NCCN2CCOCC2)nc(N2CCCC2)n1 | 8.82
12 | Cc1cccc(CN2CCCC2c2cccc(CCC(=O)O)n2)c1 (stereo unspecified) | -12.6
13 | Cc1cncc(CN2C[C@@H](O)[C@H](Oc3ccccc3)C2)c1 | 0.442
14 | O=C(C1CCCC1)N1CCC(c2n[nH]c3nccnc23)CC1 | 0.165
15 | CC(=O)N1CCCC1c1cc(N2CCN(CC(C)(C)C)CC2)cc(C)n1 (stereo unspecified) | -6.41
16 | Cc1noc(C2CCCN(C(=O)c3cc(Cl)c(Cl)n3C)C2)n1 (stereo unspecified) | 13.6
17 | CCOc1nnc(CN2CCN(CCOC)C(C)C2)s1 (stereo unspecified) | -11.1
18 | O=C(c1cc(C2CC2)nc2onc(-c3ccccc3)c12)N1CCOCC1 | -40.5
19 | COc1c(NS(=O)(=O)c2ccc(C)c(C)c2)c(C)nn1C | 3.73
20 | CCc1noc(CS(=O)(=O)C(C)c2nc(C3CC3)no2)n1 (stereo unspecified) | 11.3
21 | CCN(C(=O)CN1CCn2c(nnc2C2CC2)C1)C1=CCCCC1 | 10

Row | SMILES | cytotoxicity at 10 µM [%]
22 | O=C(NCc1cccnc1-n1cncn1)c1ccncc1 | 5.91
23 | Cc1cccc2nc(CNC(=O)N3CCC(OCC4CC4)CC3)cn12 | -2.02
24 | CCC(C)NC(=O)c1nnn(-c2cccc3c2CCN(C)C3)c1C (stereo unspecified) | -6.39
25 | CCOc1cc(C(=O)N(C)C)ccc1NC(=O)C(C)c1ccsc1 (stereo unspecified) | 5.61
26 | O=C(CCN1C(=O)CCC1=O)Nc1ccc(Oc2ccc(Cl)cc2)nc1 | -23.5
27 | Cc1nc(SC2CCN(c3sccc3C#N)C2=O)oc1C (stereo unspecified) | -4.92
28 | Cc1occc1C(=O)N(CCN(C)C)Cc1ccccn1 | 7.65
29 | CCCNC(=O)C1CCN(CC(O)c2ccc(C(F)(F)F)cc2)CC1 (stereo unspecified) | 2.68
30 | COc1ccccc1C(C)N1CCN(S(C)(=O)=O)CC1 (stereo unspecified) | 9.62
31 | O=C(CNc1cccc(S(=O)(=O)C(F)F)c1)NCc1ccco1 | -40.5
32 | CCN(CC(=O)N(C)C)S(=O)(=O)c1cnc2c(c1)c(C)nn2C | 2.59
33 | Cc1cn2c(n1)C(CNCc1ccc(C)s1)CCC2 (stereo unspecified) | -26.3
34 | Cc1ccc2cc(C(=O)N3CCC(O)(C(F)(F)F)CC3)ccc2n1 | -54.7
35 | O=C(NC1CC1)c1cc2c(s1)CCN2C(=O)C1CC1 | 6.17
36 | O=C1[C@H]2CN(c3cnccn3)C[C@H]2CN1CC1CC1 | -108
37 | CCC(=O)N1CCC2(CC1)CC(CC(=O)N(C)C)c1ccc(F)cc12 (stereo unspecified) | -101
38 | O=C(c1cccs1)N1CCC2(C1)c1ccccc1S(=O)(=O)N2CC1CC1 (stereo unspecified) | -4.27
39 | c1cncc(-c2nc(C3CC3)ncc2-c2ccnc(N3CCCC3)n2)c1 | -2.5
40 | CC(C)CC(=O)N1CC(=O)c2sc(Nc3ccc(F)cc3)nc2C1 | -2.28
41 | CSc1nnc(CC2CCN(C(=O)CCc3cccnc3)CC2)n1C | -43.5
42 | CC(Cn1cncn1)NCc1csc2c1CCCC2 (stereo unspecified) | -1.53

Row | SMILES | cytotoxicity at 10 µM [%]
43 | CCc1ncc2c(n1)CN(C(=O)CC(C)NC(C)=O)C2 (stereo unspecified) | 3.6
44 | CCC(Nc1nc(CCN)nc2ccccc12)c1cccs1 (stereo unspecified) | -3.09
45 | CCCc1cc(CN(C)C2CSCCSC2)n[nH]1 | 0.786
46 | O=C(O)CCc1cc2n(n1)CCCN(C(=O)c1ccc(Cl)s1)C2 | -6.06
47 | COc1cc(CN2CCC3(CC2)[C@H](O)C[C@@H]3OCCO)ccc1F | -12.2
48 | Cc1nccn1CCC1CCCCN1Cc1ccc2c(c1)OCCO2 (stereo unspecified) | -7.63
49 | CCc1cc(-c2ccnc3c2ccn3C)nc(N2CCOCC2)n1 | -7.09
50 | COCC(=O)N(Cc1cccc(C)c1)Cc1ccccc1OC | -51.4
51 | COc1ccccc1N1CCN(C(=O)CSCC2CC2)C(C)C1 (stereo unspecified) | 4.06
52 | O=C(CCc1ccccn1)NC1CCCN(C2Cc3ccccc3C2)C1 (stereo unspecified) | 1.96
53 | CN(C)[C@H]1CCCCN(C(=O)COCc2nc3cc(F)ccc3[nH]2)C1 | 0.185
54 | COCC1(CNC(=O)Nc2cc(F)ccc2OC)CCCC1 | 5.17
55 | CNC(=O)[C@@H]1C[C@@H](NC(=O)Cc2nonc2C)CN1Cc1sccc1C | -4.42
56 | CCc1cc(NC2CCN(CC(N)=O)CC2)nc(N2CCCCC2)n1 | -4.75
57 | CN1CCN(c2cnn(Cc3ccc(S(C)(=O)=O)cc3)c(=O)c2)CC1 | -10.4
58 | COc1ccc(-c2n[nH]cc2CN(C)Cc2nccn2C)c(F)c1 | -2.77
59 | O=C1CCCN1CCN1CC[C@@]2(O)CCN(c3ncccn3)C[C@H]2C1 | -2.61
60 | COC(=O)c1cc(CN2CCN(c3nc(C)cnc3C)CC2)ccc1O | 0.171
61 | COCC1(C(=O)N[C@H]2CN(c3ccnc(C)c3)C[C@@H]2C2CC2)CCC1 | -160
62 | CCC[C@@H]1CN(C(=O)c2cnc3ccccc3c2)C[C@H]1NS(C)(=O)=O | -11.1
63 | CN1CCCC(c2cccc(Cc3ccccc3Cl)n2)C1 (stereo unspecified) | 1.03

Row | SMILES | cytotoxicity at 10 µM [%]
64 | O=C(c1cnco1)N1CCCC(Cc2cccc3ncccc23)C1 (stereo unspecified) | 2.16
65 | CC1CN(C)CCN1C(=O)c1ccn(-c2cccc(F)c2)n1 (stereo unspecified) | -1.87
66 | Cc1nc(C)n(CC2CN(Cc3cc(C#N)ccc3F)CCO2)n1 (stereo unspecified) | -1.56
67 | CC(NC(=O)NCc1cc[nH]n1)c1ccc2c(c1)CCC(=O)N2 (stereo unspecified) | -9.37
68 | CCc1nc(C2CCCN2CCCS(=O)(=O)c2ccccc2)no1 (stereo unspecified) | -6.15
69 | Cc1ccc(-c2nc(CN3CCCC3Cn3cc(C)cn3)no2)cc1 (stereo unspecified) | 4.07
70 | CC(C)Oc1ccccc1CNC(=O)N1CCC(n2cncn2)CC1 | 2.38
71 | CCOC(=O)N1CCN(c2nc(NCCCO)c3ccccc3n2)CC1 | -9.21
72 | CC1CCN(CCCNS(=O)(=O)c2cc(F)cc(F)c2)CC1 | 11.3
73 | CCOCC1CN(C(=O)c2cnoc2C)Cc2cn(C)nc21 (stereo unspecified) | 12.9
74 | CN1CCN(c2ccc3ccc(C(=O)N4CCCO4)cn23)CC1 | 13.4
75 | O=C(c1ccncc1F)N1Cc2nc(CN3CCCCC3)oc2C1 | -105
76 | COCCN1CCc2cc(C(=O)NCC3CC3)c(NC(C)C)nc2CC1 | 73.6
77 | N#Cc1cccc(N2CCCC3(CNCCO3)C2)n1 (stereo unspecified) | 13.7
78 | COC[C@@]12CCO[C@@H]1CCN(Cc1ccccc1OC)C2 | -110
79 | Cc1cccc(CN2CC[C@H]3[C@H]2CCN3Cc2cnn(C)c2)n1 | 8.67
80 | O=C(NC1CCC1)[C@H]1C[C@H]2CN(S(=O)(=O)c3ccccc3)C[C@@H]1O2 | -9.02
81 | O=C(CN1C[C@@H]2CC[C@H]1CN(Cc1ccccn1)C2)NCc1cccs1 | -24.2
